From ChEMBL document CHEMBL1126177, “Synthesis and biological evaluation of N alpha-(5-deaza-5,6,7,8-tetrahydropteroyl)-L-ornithine” (J Med Chem, 1992) come the findings set out here.

The structures appear in SMILES notation.

Assay [1] has as its system MCF7. The assay is described as follows: In vitro effect on 10-formyldihydrofolate (10-CHO-DHF) in MCF-7 cells at 1 uM(control= 0.2); Folate pools. The assay is classed as functional, Homo sapiens.
The test system of assay [2] is MCF7. The assay is described as follows: In vitro effect on 10-formylfolic acid (10-CHO-FA) in MCF-7 cells at 1 uM(control= 0.1); Folate pools. The format is functional, Homo sapiens.
Assay [3] concerns MCF7. The experiment in a line: In vitro effect on 10-formyltetrahydrofolate (10-CHO-THF) in MCF-7 cells at 1 uM(control= 1.7); Folate pools. The assay is classed as functional, Homo sapiens.
The subject of assay [4] is MCF7. The assay is described as follows: In vitro effect on 5-formyltetrahydrofolate (5-CHO-THF) in MCF-7 cells at 1 uM(control= 0.1); Folate pools. The assay is classed as functional, Homo sapiens.
The subject of assay [5] is MCF7. The experiment in a line: In vitro effect on 5-methyltetrahydrofolate (5-CH3-THF) in MCF-7 cells at 1 uM(control= 0.7); Folate pools. The format is functional, Homo sapiens.
The test system of assay [6] is MCF7. The assay is described as follows: In vitro effect on dihydrofolate (DHF) in MCF-7 cells at 1 uM(control= 0.2); Folate pools. The assay is classed as functional, Homo sapiens.
Assay [7] concerns MCF7. The assay is described as follows: In vitro effect on folic acid (FA) in MCF-7 cells at 1 uM(control= 0.0); Folate pools. The format is functional, Homo sapiens.
The test system of assay [8] is MCF7. The experiment in a line: In vitro effect on tetrahydrofolate (THF) in MCF-7 cells at 1 uM(control= 1.0); Folate pools. The format is functional, Homo sapiens.
Assay [9] has as its system MCF7. The experiment in a line: In vitro effect on total folates in MCF-7 cells at 1 uM(control= 4.0); Folate pools. The assay is classed as functional, Homo sapiens.
In assay [10] the target is Bifunctional purine biosynthesis protein ATIC (Homo sapiens) (UniProt P31939). The assay is described as follows: Compound was evaluated for the inhibition of 5-aminoimidazole-4-carboxamide ribonucleotide transformylase obtained from human at 100 uM. The method, boiled down:
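AICAR transformylase partially purified from human MOLT-4 cells by a modified literature procedure. Activity was followed with a continuous spectrophotometric assay.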

The next assay has as its target T1, Dihydrofolate reductase (Homo sapiens, UniProt P00374).
T1 sequence (P00374 whole entry): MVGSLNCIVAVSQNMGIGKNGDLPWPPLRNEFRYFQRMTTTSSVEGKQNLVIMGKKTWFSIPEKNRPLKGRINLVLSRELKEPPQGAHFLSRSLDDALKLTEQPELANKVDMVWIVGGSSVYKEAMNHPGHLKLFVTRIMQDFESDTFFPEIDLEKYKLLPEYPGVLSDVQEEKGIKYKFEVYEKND
The assay is described as follows: Compound was evaluated for the inhibition of dihydrofolate reductase obtained from human. Conditions: read-out: I50.

Assay [11] relates to MCF7. The experiment in a line: In vitro effect on total folates in MCF-7 cells at 100 uM(control= 4.0); Folate pools. The format is functional, Homo sapiens.
The test system of assay [12] is MCF7. The experiment in a line: In vitro effect on total folates in MCF-7 cells at 50 uM (control= 4.0); Folate pools. The format is functional, Homo sapiens.
In assay [13] the test system is MCF7. The assay is described as follows: In vitro effect on 10-formyldihydrofolate (10-CHO-DHF) in MCF-7 cells at 100 uM (control= 0.2); Folate pools. The format is functional, Homo sapiens.
Assay [14] concerns MCF7. The assay is described as follows: In vitro effect on 10-formyldihydrofolate (10-CHO-DHF) in MCF-7 cells at 50 uM (control= 0.2); Folate pools. The assay is classed as functional, Homo sapiens.
For assay [15], the system named is MCF7. The assay is described as follows: In vitro effect on 10-formylfolic acid (10-CHO-FA) in MCF-7 cells at 50 uM(control= 0.1); Folate pools. The assay is classed as functional, Homo sapiens.
For assay [16], the system named is MCF7. The experiment in a line: In vitro effect on 10-formyltetrahydrofolate (10-CHO-THF) in MCF-7 cells at 100 uM (control= 1.7); Folate pools. The assay is classed as functional, Homo sapiens.
The test system of assay [17] is MCF7. The assay is described as follows: In vitro effect on 10-formyltetrahydrofolate (10-CHO-THF) in MCF-7 cells at 50 uM (control= 1.7); Folate pools. The assay is classed as functional, Homo sapiens.
In assay [18] the test system is MCF7. The assay is described as follows: In vitro effect on 5-formyltetrahydrofolate (5-CHO-THF) in MCF-7 cells at 100 uM (control= 0.1); Folate pools. The assay is classed as functional, Homo sapiens.
Assay [19] deals with MCF7. The experiment in a line: In vitro effect on 5-formyltetrahydrofolate (5-CHO-THF) in MCF-7 cells at 50 uM(control=0.1); Folate pools. The format is functional, Homo sapiens.
In assay [20] the test system is MCF7. The assay is described as follows: In vitro effect on 5-methyltetrahydrofolate (5-CH3-THF) in MCF-7 cells at 100 uM (control= 0.7); Folate pools. The assay is classed as functional, Homo sapiens.
Assay [21] relates to MCF7. The experiment in a line: In vitro effect on 5-methyltetrahydrofolate (5-CH3-THF) in MCF-7 cells at 50 uM(control=0.7); Folate pools. The format is functional, Homo sapiens.
Assay [22] relates to MCF7. The experiment in a line: In vitro effect on dihydrofolate (DHF) in MCF-7 cells at 100 uM (control= 0.2); Folate pools. The format is functional, Homo sapiens.
The subject of assay [23] is MCF7. The experiment in a line: In vitro effect on dihydrofolate (DHF) in MCF-7 cells at 50 uM (control=0.2); Folate pools. The assay is classed as functional, Homo sapiens.
For assay [24], the system named is MCF7. The assay is described as follows: In vitro effect on folic acid (FA) in MCF-7 cells at 100 uM (control= 0.0); Folate pools. The assay is classed as functional, Homo sapiens.
The test system of assay [25] is MCF7. The assay is described as follows: In vitro effect on folic acid (FA) in MCF-7 cells at 50 uM (control= 0.0); Folate pools. The assay is classed as functional, Homo sapiens.
Assay [26] deals with MCF7. The experiment in a line: In vitro effect on tetrahydrofolate (THF) in MCF-7 cells at 100 uM(control= 1.0); Folate pools. The format is functional, Homo sapiens.
In assay [27] the test system is MCF7. The experiment in a line: In vitro effect on tetrahydrofolate (THF) in MCF-7 cells at 50 uM (control=1.0); Folate pools. The format is functional, Homo sapiens.
In another assay the target is Thymidylate synthase (Homo sapiens, UniProt P04818). The assay is described as follows: Compound was evaluated for the inhibition of thymidylate synthase obtained from human. Conditions: read-out: I50. In a few lines:
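Human thymidylate synthase came from an SV40-transformed fibroblast line, cloned and expressed in E. coli, and purified to homogeneity by affinity chromatography. Activity was measured by the ³H-release method.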

Assay [28] concerns MCF7. The experiment in a line: In vitro effect on 10-formylfolic acid (10-CHO-FA) in MCF-7 cells at 100 uM(control= 0.1); Folate pools. The format is functional, Homo sapiens.

Thymidylate synthase, sequence (P04818 whole entry): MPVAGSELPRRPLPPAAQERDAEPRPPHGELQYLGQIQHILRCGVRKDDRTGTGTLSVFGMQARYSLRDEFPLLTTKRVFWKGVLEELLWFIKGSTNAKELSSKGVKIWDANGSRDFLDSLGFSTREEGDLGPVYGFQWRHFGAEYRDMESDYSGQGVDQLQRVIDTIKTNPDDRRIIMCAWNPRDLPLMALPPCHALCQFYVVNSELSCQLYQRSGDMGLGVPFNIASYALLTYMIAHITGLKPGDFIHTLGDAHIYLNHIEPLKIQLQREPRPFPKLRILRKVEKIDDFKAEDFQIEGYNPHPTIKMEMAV
Bifunctional purine biosynthesis protein ATIC (Homo sapiens), sequence (P31939 whole entry, looked up): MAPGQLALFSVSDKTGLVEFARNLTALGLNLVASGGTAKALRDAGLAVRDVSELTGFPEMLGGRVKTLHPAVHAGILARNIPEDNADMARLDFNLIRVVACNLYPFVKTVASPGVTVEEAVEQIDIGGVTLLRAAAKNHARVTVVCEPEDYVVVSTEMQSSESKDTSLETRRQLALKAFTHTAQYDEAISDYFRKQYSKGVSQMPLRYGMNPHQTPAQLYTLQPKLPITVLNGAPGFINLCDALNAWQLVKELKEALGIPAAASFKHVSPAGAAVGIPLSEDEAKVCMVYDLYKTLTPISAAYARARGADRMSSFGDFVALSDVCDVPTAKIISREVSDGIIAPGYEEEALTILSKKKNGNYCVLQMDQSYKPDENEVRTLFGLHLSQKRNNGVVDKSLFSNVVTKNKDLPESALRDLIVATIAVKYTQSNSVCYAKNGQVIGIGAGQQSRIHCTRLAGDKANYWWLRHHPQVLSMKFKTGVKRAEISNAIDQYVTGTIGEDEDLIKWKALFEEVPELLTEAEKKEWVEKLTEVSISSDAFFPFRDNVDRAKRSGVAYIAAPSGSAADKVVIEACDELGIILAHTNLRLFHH

Regarding `CN(Cc1cnc2nc(N)nc(N)c2n1)c1ccc(C(=O)N[C@@H](CCC(=O)O)C(=O)O)cc1` [METHOTREXATE], the Activity in the assay with MCF7 [1] is given as 0.6 pM (10e6*cells)-1; in the assay with MCF7 [2], 0.3 pM (10e6*cells)-1; in the assay on MCF7 [3], 0.8 pM (10e6*cells)-1; in the assay on MCF7 [4], 0.1 pM (10e6*cells)-1; in the assay with MCF7 [5], 0.1 pM (10e6*cells)-1; with MCF7 [6], 1.6 pM (10e6*cells)-1. Moreover, the values for the Activity in the assay on MCF7 [7], in the assay on MCF7 [8] and with MCF7 [9] were 0.1 pM (10e6*cells)-1, 0.4 pM (10e6*cells)-1 and 4.1 pM (10e6*cells)-1, respectively.

What is called inhibition is the share of the control response that was lost under treatment. Turning to `NCCCC(NC(=O)c1ccc(NCC2CNc3nc(N)nc(O)c3C2)cc1)C(=O)O` (stereo not given), in [10], the inhibition was determined as 16%. The IC50 turned out to be 2 µM on Dihydrofolate reductase and 470 µM on Thymidylate synthase. In addition, the Activity in the assay with MCF7 [11] is reported as 3.9 pM (10e6*cells)-1; with MCF7 [12] it was 4.1 pM (10e6*cells)-1; with MCF7 [13], 0.3 pM (10e6*cells)-1; in the assay with MCF7 [14], 0.3 pM (10e6*cells)-1; in the assay with MCF7 [15] it was 0.2 pM (10e6*cells)-1; in the assay with MCF7 [16], 1.7 pM (10e6*cells)-1. Moreover, the Activity in the assay with MCF7 [17] is listed as 1.8 pM (10e6*cells)-1; in the assay on MCF7 [18] it was 0.1 pM (10e6*cells)-1; with MCF7 [19] it was 0.2 pM (10e6*cells)-1; in the assay on MCF7 [20], 0.6 pM (10e6*cells)-1; in the assay on MCF7 [21] it was 0.6 pM (10e6*cells)-1; in the assay on MCF7 [22], 0.2 pM (10e6*cells)-1. For the same molecule, the Activity in the assay on MCF7 [23] is 0.2 pM (10e6*cells)-1; with MCF7 [24], 0 pM (10e6*cells)-1; in the assay on MCF7 [25], 0 pM (10e6*cells)-1; with MCF7 [26], 0.9 pM (10e6*cells)-1; in the assay with MCF7 [27], 1 pM (10e6*cells)-1; in the assay on MCF7 [28], 0.1 pM (10e6*cells)-1.
